Source: ChEMBL document CHEMBL1151739, “Probes for narcotic receptor mediated phenomena. 37. Synthesis and opioid binding affinity of the final pair of oxide-bridged phenylmorphans, the ortho- and para-b-isomers and their N-phenethyl analogues, and the synthesis of the N-phenethyl analogues of the ortho- and para-d-isomers” (J Med Chem, 2008)

Tests used:
Mu-type opioid receptor [1] = target: T1, Mu-type opioid receptor (Homo sapiens, UniProt P35372); experiment: Binding affinity to mu opioid receptor
[2] = target: Delta-type opioid receptor (Homo sapiens, UniProt P41143); experiment: Displacement of [125I]IOXY from human recombinant delta opioid receptor expressed in CHO cells; type: cell-based
In short: (§1)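 Radioligand displacement run in CHO cells stably transfected to express the μ-, δ- or κ-opioid receptor, each receptor in its own line. The method follows the authors' earlier procedure. Each value comes from n=3 determinations.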

Mu-type opioid receptor [3] = target: T1, Mu-type opioid receptor; experiment: Displacement of [125I]IOXY from human recombinant mu opioid receptor expressed in CHO cells; type: cell-based; in short: as §1
[4] = target: Kappa-type opioid receptor (Homo sapiens, UniProt P41145); experiment: Displacement of [125I]IOXY from human recombinant kappa opioid receptor expressed in CHO cells; type: cell-based; in short: as §1
Kappa-type opioid receptor, sequence (P41145 whole entry): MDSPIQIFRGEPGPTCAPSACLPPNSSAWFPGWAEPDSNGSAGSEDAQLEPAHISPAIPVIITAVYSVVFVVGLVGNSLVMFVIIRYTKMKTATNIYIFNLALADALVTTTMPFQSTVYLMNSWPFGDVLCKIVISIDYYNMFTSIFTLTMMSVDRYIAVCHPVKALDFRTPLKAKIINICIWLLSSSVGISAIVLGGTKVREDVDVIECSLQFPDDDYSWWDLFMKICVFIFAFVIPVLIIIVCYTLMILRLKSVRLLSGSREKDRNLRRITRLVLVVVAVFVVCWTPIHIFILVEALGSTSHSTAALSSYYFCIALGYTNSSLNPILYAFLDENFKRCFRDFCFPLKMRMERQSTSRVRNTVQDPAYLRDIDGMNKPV

T1 sequence (P35372 whole entry): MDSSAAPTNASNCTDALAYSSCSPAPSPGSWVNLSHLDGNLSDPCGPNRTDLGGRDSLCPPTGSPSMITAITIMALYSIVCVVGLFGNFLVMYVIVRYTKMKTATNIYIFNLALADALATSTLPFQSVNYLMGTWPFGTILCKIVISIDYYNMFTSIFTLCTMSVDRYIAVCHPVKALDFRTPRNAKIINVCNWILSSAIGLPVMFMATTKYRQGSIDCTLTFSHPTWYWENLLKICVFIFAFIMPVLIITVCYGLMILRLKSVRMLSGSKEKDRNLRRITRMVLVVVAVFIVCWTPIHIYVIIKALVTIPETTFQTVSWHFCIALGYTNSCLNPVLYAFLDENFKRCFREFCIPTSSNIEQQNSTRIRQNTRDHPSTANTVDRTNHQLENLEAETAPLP
Delta-type opioid receptor, sequence (P41143 whole entry): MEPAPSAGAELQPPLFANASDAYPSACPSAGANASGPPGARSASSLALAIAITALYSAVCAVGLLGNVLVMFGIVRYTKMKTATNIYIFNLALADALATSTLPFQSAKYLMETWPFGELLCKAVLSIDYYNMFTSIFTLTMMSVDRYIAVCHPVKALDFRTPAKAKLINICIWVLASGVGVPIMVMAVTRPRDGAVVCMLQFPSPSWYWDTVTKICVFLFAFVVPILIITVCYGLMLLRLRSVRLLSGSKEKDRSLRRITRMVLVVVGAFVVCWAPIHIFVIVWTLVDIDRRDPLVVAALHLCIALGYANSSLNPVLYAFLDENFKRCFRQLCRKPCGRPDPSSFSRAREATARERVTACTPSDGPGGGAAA

Compound	Ki (Mu-type opioid receptor [1]) [µM]	Ki [2] [µM]	Ki (Mu-type opioid receptor [3]) [µM]	Ki [4] [µM]
Oc1cccc2c1O[C@@H]1[C@@H]3CCC[C@]21CCN3CCc1ccccc1	0.007			
Oc1ccc2c(c1)[C@]13CCC[C@H](C1)N(CCc1ccccc1)C[C@@H]3O2 (relative stereo)		2.53	1.22	0.56
